Measured values taken from ChEMBL document CHEMBL4387781, “Optimization of oxadiazole derivatives with a spirocyclic cyclohexane structure as novel GPR119 agonists” (Bioorg Med Chem Lett, 2019).
The source made the active and inactive calls. The calls are words filed in the database; no cut-off is given here.

Key:
[1] = target: T1, Glucose-dependent insulinotropic receptor (Homo sapiens, UniProt Q8TDV5); assay: Agonist activity at recombinant human GPR119 expressed in HEK293 cells assessed as increase in intracellular cAMP accumulation measured after 30 mins; format: functional, cell-based
T1 sequence (Q8TDV5 whole entry): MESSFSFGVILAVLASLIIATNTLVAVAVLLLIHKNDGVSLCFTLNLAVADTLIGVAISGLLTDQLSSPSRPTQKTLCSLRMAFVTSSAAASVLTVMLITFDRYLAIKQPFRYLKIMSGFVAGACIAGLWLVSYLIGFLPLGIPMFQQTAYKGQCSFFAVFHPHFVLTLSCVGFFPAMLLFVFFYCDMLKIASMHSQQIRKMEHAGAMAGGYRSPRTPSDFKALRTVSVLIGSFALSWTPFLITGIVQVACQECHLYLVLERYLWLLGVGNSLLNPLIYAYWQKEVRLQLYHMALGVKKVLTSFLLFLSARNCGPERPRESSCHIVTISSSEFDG

[2] = target: T2, Glucose-dependent insulinotropic receptor (Homo sapiens) (UniProt Q8TDV5); assay: Agonist activity at recombinant human GPR119 expressed in HEK293 cells assessed as increase in intracellular cAMP accumulation measured after 30 mins relative to oleoylethanolamide; format: functional, cell-based
T2 sequence (whole entry): T1 sequence (Q8TDV5 whole entry)

[3] = Stability in rat liver microsomes assessed as parent compound remaining at 5 uM measured after 1 hr; format: ADME, Microsome; settings: read-out: Stability
Outline: (§1)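 Compound at 5 μM incubated 1 hour with human or rat liver microsomes (0.2 mg/mL); percent of parent remaining reported.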

[4] = Stability in human liver microsomes assessed as parent compound remaining at 5 uM measured after 1 hr; format: ADME, Microsome; settings: read-out: Stability; outline: as §1
[5] = Protein binding in human plasma; format: ADME, cell-free; settings: read-out: PPB (converted)
[6] = Protein binding in rat plasma; format: ADME, cell-free; settings: read-out: PPB (converted)
[7] = Terminal half life in Sprague-Dawley rat at 1 mg/kg, iv; format: ADME, organism-based; settings: in vivo, read-out: beta t1/2 (converted)
Outline: (§2)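 Sprague-Dawley rats given 1 mg/kg intravenously or 3 mg/kg orally; t1/2β, CL, Vdss and MRT from IV dosing, oral bioavailability from PO dosing.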

Cytochrome P450 2D6 = Cytochrome P450 2D6 (Homo sapiens, UniProt P10635); assay: Inhibition of CYP2D6 (unknown origin); format: ADME
Cytochrome P450 2D6, sequence (P10635 whole entry): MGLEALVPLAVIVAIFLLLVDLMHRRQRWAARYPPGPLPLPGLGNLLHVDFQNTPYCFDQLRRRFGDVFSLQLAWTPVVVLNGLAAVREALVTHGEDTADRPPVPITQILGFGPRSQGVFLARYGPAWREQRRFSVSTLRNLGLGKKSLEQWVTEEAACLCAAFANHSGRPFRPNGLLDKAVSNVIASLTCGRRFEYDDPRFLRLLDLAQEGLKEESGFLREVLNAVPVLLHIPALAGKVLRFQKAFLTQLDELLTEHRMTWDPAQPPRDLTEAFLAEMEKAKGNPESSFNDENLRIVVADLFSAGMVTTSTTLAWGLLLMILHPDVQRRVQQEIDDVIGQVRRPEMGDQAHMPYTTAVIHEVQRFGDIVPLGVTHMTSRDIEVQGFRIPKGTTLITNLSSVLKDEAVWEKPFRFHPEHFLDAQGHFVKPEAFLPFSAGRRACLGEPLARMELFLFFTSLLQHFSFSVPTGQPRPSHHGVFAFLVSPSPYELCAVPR

Rattus norvegicus [8] = assay: Hypoglycemic activity in Sprague-Dawley rat assessed as reduction in plasma glucose AUC at 1 mg/kg, po treated for 16 hrs prior to glucose stimulation and measured up to 2 hrs by IPGTT relative to control; format: functional; design: scale not given: the % may be the effect or the level left
Outline: (§3)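 Overnight-fasted 7-week-old Sprague-Dawley rats dosed by oral gavage; 16 h later glucose 1 g/kg given intraperitoneally. Tail-vein blood drawn before and at 10, 30, 60 min after loading; glucose followed up to 2 h. Plasma glucose by automatic analyzer, insulin by rat insulin ELISA; glucose AUC calculated.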

Rattus norvegicus [9] = assay: Hypoglycemic activity in Sprague-Dawley rat assessed as reduction in plasma glucose level at 1 to 3 mg/kg, po treated for 16 hrs prior to glucose stimulation and measured up to 2 hrs by IPGTT; format: functional, organism-based; outline: as §3
Cytochrome P450 2C19 = Cytochrome P450 2C19 (Homo sapiens, UniProt P33261); assay: Inhibition of CYP2C19 (unknown origin); format: ADME
Cytochrome P450 2C19, sequence (P33261 whole entry): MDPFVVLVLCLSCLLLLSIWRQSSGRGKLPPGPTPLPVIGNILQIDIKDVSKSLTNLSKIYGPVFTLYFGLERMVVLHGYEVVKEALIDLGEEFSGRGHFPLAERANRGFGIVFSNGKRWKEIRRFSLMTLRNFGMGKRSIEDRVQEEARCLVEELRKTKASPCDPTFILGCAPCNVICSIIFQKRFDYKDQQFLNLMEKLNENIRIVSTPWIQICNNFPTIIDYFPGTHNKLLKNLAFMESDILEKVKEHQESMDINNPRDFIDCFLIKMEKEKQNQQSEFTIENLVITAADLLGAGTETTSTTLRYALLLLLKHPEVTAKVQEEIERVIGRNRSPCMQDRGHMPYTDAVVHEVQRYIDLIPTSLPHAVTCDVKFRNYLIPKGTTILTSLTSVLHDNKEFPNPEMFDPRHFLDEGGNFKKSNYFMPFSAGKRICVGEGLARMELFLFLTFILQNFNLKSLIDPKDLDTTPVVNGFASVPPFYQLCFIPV

Cytochrome P450 1A2 = target: T3, Cytochrome P450 1A2 (Homo sapiens, UniProt P05177); assay: Inhibition of CYP1A2 (unknown origin); format: ADME
T3 sequence (P05177 whole entry): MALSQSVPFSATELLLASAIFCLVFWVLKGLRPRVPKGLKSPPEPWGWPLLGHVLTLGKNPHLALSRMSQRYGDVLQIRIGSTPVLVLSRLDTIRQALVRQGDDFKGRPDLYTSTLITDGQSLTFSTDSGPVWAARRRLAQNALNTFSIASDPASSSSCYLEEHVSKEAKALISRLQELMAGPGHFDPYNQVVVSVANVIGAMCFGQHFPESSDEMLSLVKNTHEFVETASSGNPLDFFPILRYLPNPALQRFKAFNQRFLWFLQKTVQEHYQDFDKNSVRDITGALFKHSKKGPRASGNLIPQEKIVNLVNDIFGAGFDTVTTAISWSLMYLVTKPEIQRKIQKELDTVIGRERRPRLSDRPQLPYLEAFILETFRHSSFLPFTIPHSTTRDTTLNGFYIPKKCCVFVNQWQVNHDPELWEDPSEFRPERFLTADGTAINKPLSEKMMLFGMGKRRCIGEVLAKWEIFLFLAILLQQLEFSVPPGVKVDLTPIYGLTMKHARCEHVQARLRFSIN

Cytochrome P450 2C9 = Cytochrome P450 2C9 (Homo sapiens, UniProt P11712); assay: Inhibition of CYP2C9 (unknown origin); format: ADME
Cytochrome P450 2C9, sequence (P11712 whole entry): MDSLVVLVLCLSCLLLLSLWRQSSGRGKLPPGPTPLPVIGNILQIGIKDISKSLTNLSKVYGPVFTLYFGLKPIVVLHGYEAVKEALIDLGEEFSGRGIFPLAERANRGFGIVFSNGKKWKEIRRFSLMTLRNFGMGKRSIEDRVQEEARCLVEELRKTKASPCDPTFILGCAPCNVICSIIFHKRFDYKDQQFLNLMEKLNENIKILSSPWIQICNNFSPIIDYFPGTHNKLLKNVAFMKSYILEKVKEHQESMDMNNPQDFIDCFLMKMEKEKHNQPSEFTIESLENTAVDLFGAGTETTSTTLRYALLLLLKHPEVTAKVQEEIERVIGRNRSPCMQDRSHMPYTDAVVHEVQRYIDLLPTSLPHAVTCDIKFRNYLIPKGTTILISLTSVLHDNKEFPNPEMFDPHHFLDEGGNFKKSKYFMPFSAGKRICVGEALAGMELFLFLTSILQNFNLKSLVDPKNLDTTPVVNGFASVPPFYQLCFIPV

Rattus norvegicus [10] = assay: Hypoglycemic activity in Sprague-Dawley rat assessed as reduction in plasma insulin level at 1 to 3 mg/kg, po treated for 16 hrs prior to glucose stimulation and measured up to 1 hr by ELISA; format: functional, organism-based; outline: as §3
[11] = MRT in Sprague-Dawley rat at 1 mg/kg, iv; format: ADME, organism-based; settings: in vivo; outline: as §2
Cytochrome P450 2C8 = target: T4, Cytochrome P450 2C8 (Homo sapiens, UniProt P10632); assay: Inhibition of CYP2C8 (unknown origin); format: ADME
T4 sequence (P10632 whole entry): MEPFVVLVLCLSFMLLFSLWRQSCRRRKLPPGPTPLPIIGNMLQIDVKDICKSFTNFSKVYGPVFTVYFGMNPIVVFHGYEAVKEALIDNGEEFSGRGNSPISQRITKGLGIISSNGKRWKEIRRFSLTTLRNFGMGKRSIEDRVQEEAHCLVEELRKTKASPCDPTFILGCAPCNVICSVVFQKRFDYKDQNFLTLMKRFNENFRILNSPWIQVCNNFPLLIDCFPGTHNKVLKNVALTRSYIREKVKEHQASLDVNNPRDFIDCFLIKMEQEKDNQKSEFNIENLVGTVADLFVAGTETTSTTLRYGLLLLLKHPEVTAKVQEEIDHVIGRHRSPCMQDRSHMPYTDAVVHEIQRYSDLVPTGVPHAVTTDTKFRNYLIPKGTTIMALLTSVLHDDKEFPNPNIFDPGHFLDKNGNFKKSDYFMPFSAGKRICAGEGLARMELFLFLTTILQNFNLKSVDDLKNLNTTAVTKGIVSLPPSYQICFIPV

Rattus norvegicus [12] = assay: Effect on plasma insulin level in Sprague-Dawley rat at 1 to 3 mg/kg, po measured after 16 hrs by ELISA; format: ADME, organism-based; settings: in vivo; outline: as §3
[13] = Clearance in Sprague-Dawley rat at 1 mg/kg, iv; format: ADME, organism-based; settings: in vivo; outline: as §2
Cytochrome P450 3A4 = Cytochrome P450 3A4 (Homo sapiens, UniProt P08684); assay: Inhibition of CYP3A4 (unknown origin); format: ADME
Cytochrome P450 3A4, sequence (P08684 whole entry): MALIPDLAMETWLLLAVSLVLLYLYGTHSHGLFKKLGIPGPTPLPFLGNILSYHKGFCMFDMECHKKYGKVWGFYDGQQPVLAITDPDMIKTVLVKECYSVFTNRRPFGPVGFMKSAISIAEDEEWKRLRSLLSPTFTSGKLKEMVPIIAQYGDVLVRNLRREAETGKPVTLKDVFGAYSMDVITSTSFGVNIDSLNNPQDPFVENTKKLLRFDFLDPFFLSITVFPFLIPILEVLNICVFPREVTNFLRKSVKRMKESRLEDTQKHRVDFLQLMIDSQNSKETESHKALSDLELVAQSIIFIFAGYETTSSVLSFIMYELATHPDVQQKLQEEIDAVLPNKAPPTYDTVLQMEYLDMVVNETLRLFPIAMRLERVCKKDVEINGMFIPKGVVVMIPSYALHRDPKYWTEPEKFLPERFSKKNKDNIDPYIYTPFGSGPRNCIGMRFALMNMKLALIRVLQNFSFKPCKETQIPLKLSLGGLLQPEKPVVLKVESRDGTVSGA

Rattus norvegicus [14] = assay: Effect on plasma glucose level in Sprague-Dawley rat at 1 to 3 mg/kg, po measured after 16 hrs; format: ADME, organism-based; settings: in vivo; outline: as §3
[15] = Oral bioavailability in Sprague-Dawley rat at 3 mg/kg; format: ADME, organism-based; settings: in vivo; outline: as §2
Rattus norvegicus [16] = assay: Hypoglycemic activity in Sprague-Dawley rat assessed as reduction in plasma glucose AUC at 3 mg/kg, po treated for 16 hrs prior to glucose stimulation and measured up to 2 hrs by IPGTT relative to control; format: functional; design: scale not given: the % may be the effect or the level left; outline: as §3
[17] = Volume of distribution at steady state in Sprague-Dawley rat at 1 mg/kg, iv; format: ADME, organism-based; settings: in vivo, read-out: Vdss; outline: as §2

EC50 [1] [nM]	%max [2] [%]	remaining at 1 h, 5 µM [3] [%]	remaining at 1 h, 5 µM [4] [%]	SMILES	other results
64	118			C[C@@H](O[C@H]1CC[C@]2(CC1)COC(C)(C)C2)c1nc(-c2cc(F)c(CS(C)(=O)=O)cc2F)no1	
430	106			C[C@H](O[C@H]1CC[C@]2(CC1)COC(C)(C)C2)c1nc(-c2ccc(CS(C)(=O)=O)c(F)c2)no1	
44	130	86	62	CC(O[C@H]1CC[C@]2(CC1)COC(C)(C)C2)c1nc(-c2ccc(CS(C)(=O)=O)c(F)c2)no1 (mixture of isomers)	
2460	86			CC(O[C@H]1CC[C@]2(CC1)COC(C)(C)C2)c1nc(-c2ccc(C(=O)N(C)C)c(F)c2)no1 (mixture of isomers)	
	109			CC(O[C@H]1CC[C@]2(CC1)COC(C)(C)C2)c1nc(-c2ccc(S(C)(=O)=O)c(F)c2)no1 (mixture of isomers)	
301	77			C[C@@H](O[C@H]1CC[C@]2(CC1)COC(C)(C)C2)c1nc(-c2ccc(CS(C)(=O)=O)c(F)c2F)no1	
27	106			C[C@@H](O[C@H]1CC[C@]2(CC1)COC(C)(C)C2)c1nc(-c2ccc(CS(C)(=O)=O)c(F)c2)no1	
69	131			CC(O[C@H]1CC[C@]2(CC1)COC(C)(C)C2)c1nc(-c2ccc(CC(=O)N(C)C)c(F)c2)no1 (mixture of isomers)	
720	114	54	49	CC(O[C@H]1CC[C@]2(CCCO2)CC1)c1nc(-c2ccc(CS(C)(=O)=O)c(F)c2)no1 (stereo partly specified)	
86	112	64	39	CC(O[C@H]1CC[C@]2(CCCCO2)CC1)c1nc(-c2ccc(CS(C)(=O)=O)c(F)c2)no1 (stereo partly specified)	
29	113	53	0	CC(O[C@H]1CC[C@@]2(CC1)CC(C)(C)CCO2)c1nc(-c2ccc(CS(C)(=O)=O)c(F)c2)no1 (stereo partly specified)	
25	109	56	0	CC(O[C@H]1CC[C@]2(CCC(C)(C)CO2)CC1)c1nc(-c2ccc(CS(C)(=O)=O)c(F)c2)no1 (stereo partly specified)	
31	115	55	15	CC(O[C@H]1CC[C@@]2(CC1)CC(C)(C)CO2)c1nc(-c2ccc(CS(C)(=O)=O)c(F)c2)no1 (stereo partly specified)	
5	109	83	65	C[C@@H](O[C@H]1CC[C@]2(CC1)COC(C)(C)C2)c1nc(-c2cc(F)c(CS(C)(=O)=O)c(F)c2)no1	fraction unbound [5]: 0.035; fraction unbound [6]: 0.06
6	112	98	98	C[C@@H](O[C@H]1CC[C@]2(CCC(F)(F)CO2)CC1)c1nc(-c2cc(F)c(CS(C)(=O)=O)c(F)c2)no1	half-life [7]: 306 min; IC50 (Cytochrome P450 2D6): > 50 µM; Activity (Rattus norvegicus [8]): 10%; Activity (Rattus norvegicus [9]): Active; IC50 (Cytochrome P450 2C19): > 50 µM; IC50 (Cytochrome P450 1A2): > 50 µM; IC50 (Cytochrome P450 2C9): > 50 µM; Activity (Rattus norvegicus [10]): Active; MRT [11]: 6.4 h; IC50 (Cytochrome P450 2C8): > 50 µM; Activity (Rattus norvegicus [12]): Non-Toxic; clearance [13]: 8.33 mL/min/kg; IC50 (Cytochrome P450 3A4): > 50 µM; Activity (Rattus norvegicus [14]): Non-Toxic; bioavailability [15]: 43%; Activity (Rattus norvegicus [16]): 12%; Vd [17]: 3.5 L/kg
27	106	91	97	C[C@@H](O[C@H]1CC[C@@]2(CC1)CC(F)(F)CCO2)c1nc(-c2cc(F)c(CS(C)(=O)=O)c(F)c2)no1	
261	103			CC1(C)C[C@]2(CC[C@H](OCc3nc(-c4ccc(S(C)(=O)=O)c(F)c4)no3)CC2)CO1	
426	120			CC(O[C@H]1CC[C@]2(CC1)COC(C)(C)C2)c1nc(-c2ccc(CS(C)(=O)=O)cc2)no1 (mixture of isomers)	
7	116	85	83	C[C@@H](O[C@H]1CC[C@@]2(CC1)CC(F)(F)CO2)c1nc(-c2cc(F)c(CS(C)(=O)=O)c(F)c2)no1	
